Tests used:
[1] = Growth inhibition of dog MDCK2-MDR1 cells overexpressing human P-glycoprotein; type: functional; conditions: Canis lupus familiaris, MDCK-II
Procedure, shortened: (§1)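 Parental lines (MDCKII, LLC-PK1) and matched Pgp-overexpressing lines (MDCKII-MDR1, about 500-fold Pgp; L-MDR1, about 25000-fold Pgp) were tested with and without the Pgp inhibitor LY335979. Each experiment was run at least in triplicate, with 8 wells per concentration. GI50 came from a nonlinear four-parameter sigmoidal concentration-response fit.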

LLC-PK1 [2] = test: Growth inhibition of pig LLC-PK1 cells; type: functional; conditions: Sus scrofa; procedure, shortened: as §1
MDCK-II = test: Ratio of GI50 for dog MDCK2-MDR1 cells overexpressing human P-glycoprotein to GI50 for dog MDCK2 cells; type: functional, Canis lupus familiaris
[3] = Growth inhibition of pig L-MDR1 cells overexpressing human P-glycoprotein in presence of P-glycoprotein inhibitor LY335979; type: functional; conditions: Sus scrofa; procedure, shortened: as §1
[4] = biological target: T1, Kinesin-like protein KIF11 (Homo sapiens, UniProt P52732); test: Inhibition of untagged human Eg5 basal ATPase activity; conditions: read-out: Ki(app)
T1 sequence (P52732 whole entry): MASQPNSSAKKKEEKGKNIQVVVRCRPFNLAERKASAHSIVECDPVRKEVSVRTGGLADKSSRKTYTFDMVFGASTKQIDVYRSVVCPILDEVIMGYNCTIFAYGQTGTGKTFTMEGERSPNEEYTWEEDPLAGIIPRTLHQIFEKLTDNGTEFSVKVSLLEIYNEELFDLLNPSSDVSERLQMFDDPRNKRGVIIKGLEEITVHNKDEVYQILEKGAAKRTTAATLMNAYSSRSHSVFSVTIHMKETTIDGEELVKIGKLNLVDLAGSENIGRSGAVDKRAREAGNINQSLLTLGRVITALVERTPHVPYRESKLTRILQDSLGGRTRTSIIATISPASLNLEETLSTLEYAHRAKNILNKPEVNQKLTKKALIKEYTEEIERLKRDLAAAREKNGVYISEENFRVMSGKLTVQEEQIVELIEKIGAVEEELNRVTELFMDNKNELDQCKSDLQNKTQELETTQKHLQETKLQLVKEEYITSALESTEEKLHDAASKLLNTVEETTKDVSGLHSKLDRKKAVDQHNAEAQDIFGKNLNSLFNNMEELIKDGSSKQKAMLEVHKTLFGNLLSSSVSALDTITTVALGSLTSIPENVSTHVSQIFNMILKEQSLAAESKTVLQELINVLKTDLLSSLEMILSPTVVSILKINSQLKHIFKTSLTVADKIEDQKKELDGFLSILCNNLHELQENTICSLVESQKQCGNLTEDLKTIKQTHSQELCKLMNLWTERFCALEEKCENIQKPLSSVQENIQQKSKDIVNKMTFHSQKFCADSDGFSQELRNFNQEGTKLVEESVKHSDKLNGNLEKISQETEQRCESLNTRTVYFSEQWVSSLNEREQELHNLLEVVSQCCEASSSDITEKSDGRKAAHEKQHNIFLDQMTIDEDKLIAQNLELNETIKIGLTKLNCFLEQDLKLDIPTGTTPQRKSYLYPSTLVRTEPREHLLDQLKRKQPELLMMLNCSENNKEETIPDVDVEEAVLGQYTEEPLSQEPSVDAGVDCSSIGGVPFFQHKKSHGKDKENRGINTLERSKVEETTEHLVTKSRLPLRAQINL

[5] = biological target: T1, Kinesin-like protein KIF11; test: Inhibition of untagged human Eg5 microtubule-stimulated ATPase activity
LLC-PK1 [6] = test: Ratio of GI50 for pig L-MDR1 cells overexpressing human P-glycoprotein to GI50 for pig LLC-PK1 cells; type: functional, Sus scrofa
Procedure, shortened: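 MDR ratio is the GI50 in L-MDR1 cells (Pgp-overexpressing) divided by the GI50 in parental LLC-PK1 cells. Each GI50 came from growth inhibition run at least in triplicate, with 8 wells per concentration, fitted by a four-parameter sigmoidal model.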

[7] = Growth inhibition of dog MDCK2 cells in presence of P-glycoprotein inhibitor LY335979; type: functional; conditions: Canis lupus familiaris, MDCK-II; procedure, shortened: as §1
[8] = Growth inhibition of dog MDCK2-MDR1 cells overexpressing human P-glycoprotein in presence of P-glycoprotein inhibitor LY335979; type: functional; conditions: Canis lupus familiaris, MDCK-II; procedure, shortened: as §1
[9] = Growth inhibition of pig L-MDR1 cells overexpressing human P-glycoprotein; type: functional; conditions: Sus scrofa; procedure, shortened: as §1
[10] = Growth inhibition of dog MDCK2 cells; type: functional; conditions: Canis lupus familiaris, MDCK-II; procedure, shortened: as §1
LLC-PK1 [11] = test: Growth inhibition of pig LLC-PK1 cells in presence of P-glycoprotein inhibitor LY335979; type: functional; conditions: Sus scrofa; procedure, shortened: as §1

## CCc1ccc(C(SC[C@H](N)C(=O)O)(c2ccccc2)c2ccccc2)cc1
[1]
  GI50: 560 nM
LLC-PK1 [2]
  GI50: 340 nM
MDCK-II
  RatioGI50: 2.4
[3]
  GI50: 160 nM
[4]
  Ki: < 50 nM
[5]
  IC50: 55.4 nM
LLC-PK1 [6]
  RatioGI50: 31.8
[7]
  GI50: 290 nM
[8]
  GI50: 170 nM
[9]
  GI50: 10800 nM
[10]
  GI50: 230 nM
LLC-PK1 [11]
  GI50: 300 nM

## CCC(CC)C(SC[C@H](N)C(=O)O)(c1ccccc1)c1ccccc1
[4]
  Ki: 302 nM
[5]
  IC50: 1630 nM

## COc1ccc(C(SC[C@H](N)C(=O)O)(c2ccccc2)c2ccccc2)cc1
[1]
  GI50: 540 nM
LLC-PK1 [2]
  GI50: 1660 nM
[3]
  GI50: 1650 nM
[7]
  GI50: 240 nM
[8]
  GI50: 80 nM
[9]
  GI50: 6910 nM
[10]
  GI50: 220 nM
LLC-PK1 [11]
  GI50: 2050 nM

## N[C@@H](CSC(c1ccccc1)(c1ccccc1)c1ccc(Br)cc1)C(=O)O
[1]
  GI50: 670 nM
LLC-PK1 [2]
  GI50: 3200 nM
MDCK-II
  RatioGI50: 2.7
[3]
  GI50: 2350 nM
[4]
  Ki: < 50 nM
[5]
  IC50: 26.8 nM
LLC-PK1 [6]
  RatioGI50: 2.1
[7]
  GI50: 250 nM
[8]
  GI50: 210 nM
[9]
  GI50: 6780 nM
[10]
  GI50: 250 nM
LLC-PK1 [11]
  GI50: 2120 nM

## N[C@@H](CSC(c1ccccc1)(c1ccccc1)c1ccc(-c2ccccc2)cc1)C(=O)O
[1]
  GI50: 68500 nM
LLC-PK1 [2]
  GI50: 77800 nM
MDCK-II
  RatioGI50: 3
[3]
  GI50: 110000 nM
[4]
  Ki: 1350 nM
[5]
  IC50: 1970 nM
[7]
  GI50: 20000 nM
[8]
  GI50: 24500 nM
[10]
  GI50: 22700 nM
LLC-PK1 [11]
  GI50: 75600 nM

## NC(CSC(c1ccccc1)(c1ccccc1)c1ccc(C(=O)O)cc1)C(=O)O (configuration not stated)
[4]
  Ki: 2540 nM
[5]
  IC50: 14100 nM

## N[C@@H](CSC(c1ccccc1)(c1ccccc1)c1cccs1)C(=O)O
[4]
  Ki: 58300 nM
[5]
  IC50: 41700 nM

## N[C@@H](CSC(c1ccccc1)(c1ccccc1)c1ccc2ccccc2c1)C(=O)O
[1]
  GI50: 190 nM
LLC-PK1 [2]
  GI50: 160 nM
MDCK-II
  RatioGI50: 3.1
[3]
  GI50: 290 nM
[4]
  Ki: < 50 nM
[5]
  IC50: 16.3 nM
LLC-PK1 [6]
  RatioGI50: 38.6
[7]
  GI50: 70 nM
[8]
  GI50: 50 nM
[9]
  GI50: 6180 nM
[10]
  GI50: 60 nM
LLC-PK1 [11]
  GI50: 180 nM

## CSc1ccc(C(SC[C@H](N)C(=O)O)(c2ccccc2)c2ccccc2)cc1
[1]
  GI50: 410 nM
LLC-PK1 [2]
  GI50: 340 nM
MDCK-II
  RatioGI50: 3.7
[3]
  GI50: 670 nM
[4]
  Ki: < 50 nM
[5]
  IC50: 21.8 nM
LLC-PK1 [6]
  RatioGI50: 35.1
[7]
  GI50: 110 nM
[8]
  GI50: 210 nM
[9]
  GI50: 11800 nM
[10]
  GI50: 110 nM
LLC-PK1 [11]
  GI50: 300 nM

## N[C@@H](CSC(c1ccccc1)(c1ccccc1)c1ccc(C2CCCCC2)cc1)C(=O)O
[1]
  GI50: 50800 nM
LLC-PK1 [2]
  GI50: 47900 nM
MDCK-II
  RatioGI50: 2.1
[3]
  GI50: 56800 nM
[4]
  Ki: 3260 nM
[5]
  IC50: 1580 nM
[7]
  GI50: 17600 nM
[8]
  GI50: 17900 nM
[10]
  GI50: 24300 nM
LLC-PK1 [11]
  GI50: 64900 nM

## CCCCc1ccc(C(SC[C@H](N)C(=O)O)(c2ccccc2)c2ccccc2)cc1
[4]
  Ki: 84.2 nM
[5]
  IC50: 93.3 nM

## CC(C)C(SC[C@H](N)C(=O)O)(c1ccccc1)c1ccccc1
[4]
  Ki: 175 nM
[5]
  IC50: 1150 nM

## N[C@@H](CSC(c1ccccc1)(c1ccccc1)c1ccc(C(F)(F)F)cc1)C(=O)O
[1]
  GI50: 670 nM
LLC-PK1 [2]
  GI50: 1000 nM
MDCK-II
  RatioGI50: 2.1
[3]
  GI50: 1020 nM
[4]
  Ki: < 50 nM
[5]
  IC50: 116 nM
LLC-PK1 [6]
  RatioGI50: 8
[7]
  GI50: 330 nM
[8]
  GI50: 270 nM
[9]
  GI50: 8020 nM
[10]
  GI50: 320 nM
LLC-PK1 [11]
  GI50: 510 nM

## CCCc1ccc(C(SC[C@H](N)C(=O)O)(c2ccccc2)c2ccccc2)cc1
[1]
  GI50: 1680 nM
LLC-PK1 [2]
  GI50: 1950 nM
MDCK-II
  RatioGI50: 2.5
[3]
  GI50: 1760 nM
[4]
  Ki: < 50 nM
[5]
  IC50: 85.9 nM
LLC-PK1 [6]
  RatioGI50: 19.3
[7]
  GI50: 710 nM
[8]
  GI50: 630 nM
[9]
  GI50: 37600 nM
[10]
  GI50: 680 nM
LLC-PK1 [11]
  GI50: 1100 nM

## CC(C)(C)c1ccc(C(SC[C@H](N)C(=O)O)(c2ccccc2)c2ccccc2)cc1
[1]
  GI50: 19500 nM
LLC-PK1 [2]
  GI50: 4280 nM
MDCK-II
  RatioGI50: 6.8
[3]
  GI50: 13500 nM
[4]
  Ki: 429 nM
[5]
  IC50: 1240 nM
LLC-PK1 [6]
  RatioGI50: >12.5
[7]
  GI50: 2480 nM
[8]
  GI50: 3010 nM
[10]
  GI50: 2860 nM
LLC-PK1 [11]
  GI50: 5410 nM

## CCCCC(SC[C@H](N)C(=O)O)(c1ccccc1)c1ccccc1
[4]
  Ki: < 50 nM
[5]
  IC50: 319 nM

## CC[C@]1(O)C[C@H]2CN(CCc3c([nH]c4ccccc34)[C@@](C(=O)OC)(c3cc4c(cc3OC)N(C=O)[C@H]3[C@@](O)(C(=O)OC)[C@H](OC(C)=O)[C@]5(CC)C=CCN6CC[C@]43[C@@H]65)C2)C1 [VINCRISTINE]
[1]
  GI50: 107000 nM
LLC-PK1 [2]
  GI50: 30 nM
MDCK-II
  RatioGI50: 40.3
LLC-PK1 [6]
  RatioGI50: 70
[7]
  GI50: 430 nM
[8]
  GI50: 340 nM
[9]
  GI50: 2100 nM
[10]
  GI50: 2650 nM

## N[C@@H](CSC(c1ccccc1)(c1ccccc1)c1ccccc1)C(=O)O [S-TRITYL-L-CYSTEINE]
[1]
  GI50: 2300 nM
LLC-PK1 [2]
  GI50: 1060 nM
[3]
  GI50: 3020 nM
[7]
  GI50: 890 nM
[8]
  GI50: 580 nM
[9]
  GI50: 33000 nM
[10]
  GI50: 860 nM
LLC-PK1 [11]
  GI50: 1110 nM

## N[C@H](CSC(c1ccccc1)(c1ccccc1)c1ccccc1)C(=O)O
[1]
  GI50: 3150 nM
LLC-PK1 [2]
  GI50: 940 nM
[3]
  GI50: 4460 nM
[7]
  GI50: 920 nM
[8]
  GI50: 780 nM
[9]
  GI50: 36600 nM
[10]
  GI50: 610 nM
LLC-PK1 [11]
  GI50: 1070 nM

From ChEMBL document CHEMBL1687930 (J Med Chem, 2011)
